Results reported in ChEMBL document CHEMBL3352776, “Synthesis and biological evaluation of novel chiral diazepine derivatives as bombesin receptor subtype-3 (BRS-3) agonists incorporating an antedrug approach” (Bioorg Med Chem, 2015).
Values after ≈ are worked out from the molar mass of the structure shown.

Key:
[1] = system: Mus musculus; assay: Cmax in mouse assessed as 3-[2-[(5R)-5-(carboxymethyl)-8-(trifluoromethyl)-1,2,3,5-tetrahydropyrido[2,3-e][1,4]diazepin-4-yl]-2-oxoethyl]benzoic acid inactive metabolite at 30 mg/kg, po; format: ADME, organism-based; set-up: dose 30 mg/kg, route oral; settings: in vivo
Procedure, shortened: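 Mice acclimated 7–11 days with free access to chow and tap water, then given the ester parent orally at 30 mg/kg as a suspension in 0.5 (w/v)% methyl cellulose 400. Plasma was stored at −20 °C. The carboxylic acid metabolite was quantified in plasma by LC–MS/MS. Cmax is the average of 2 or 3 mice.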

[2] = target: T1, Bombesin receptor subtype-3 (Mus musculus, UniProt O54798); assay: Agonist activity at mouse BRS3 expressed in CHO-K1 cells by IP-One HTRF assay; format: cell-based
T1 sequence (O54798 whole entry): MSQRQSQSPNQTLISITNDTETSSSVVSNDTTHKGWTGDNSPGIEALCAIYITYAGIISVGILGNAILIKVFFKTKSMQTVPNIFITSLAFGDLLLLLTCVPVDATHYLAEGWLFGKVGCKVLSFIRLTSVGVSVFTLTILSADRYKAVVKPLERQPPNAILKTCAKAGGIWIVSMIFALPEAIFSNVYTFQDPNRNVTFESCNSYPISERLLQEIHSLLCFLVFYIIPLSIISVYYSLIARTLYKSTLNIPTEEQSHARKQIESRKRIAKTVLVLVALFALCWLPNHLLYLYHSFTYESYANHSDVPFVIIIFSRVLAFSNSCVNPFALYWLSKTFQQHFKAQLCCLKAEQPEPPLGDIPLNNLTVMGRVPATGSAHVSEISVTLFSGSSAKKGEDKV

[3] = Cmax in mouse at 30 mg/kg, po; format: ADME, organism-based; set-up: dose 30 mg/kg, route oral; settings: in vivo
[4] = system: Mus musculus; assay: Drug metabolism in mouse assessed as ratio of compound to 3-[2-[(5R)-5-(carboxymethyl)-8-(trifluoromethyl)-1,2,3,5-tetrahydropyrido[2,3-e][1,4]diazepin-4-yl]-2-oxoethyl]benzoic acid inactive metabolites at 30 mg/kg, po; format: ADME, organism-based; set-up: dose 30 mg/kg, route oral; settings: in vivo
[5] = target: T2, Bombesin receptor subtype-3 (Homo sapiens, UniProt P32247); assay: Agonist activity at human BRS3 expressed in CHO-K1 cells by IP-One HTRF assay; format: cell-based
T2 sequence (P32247 whole entry): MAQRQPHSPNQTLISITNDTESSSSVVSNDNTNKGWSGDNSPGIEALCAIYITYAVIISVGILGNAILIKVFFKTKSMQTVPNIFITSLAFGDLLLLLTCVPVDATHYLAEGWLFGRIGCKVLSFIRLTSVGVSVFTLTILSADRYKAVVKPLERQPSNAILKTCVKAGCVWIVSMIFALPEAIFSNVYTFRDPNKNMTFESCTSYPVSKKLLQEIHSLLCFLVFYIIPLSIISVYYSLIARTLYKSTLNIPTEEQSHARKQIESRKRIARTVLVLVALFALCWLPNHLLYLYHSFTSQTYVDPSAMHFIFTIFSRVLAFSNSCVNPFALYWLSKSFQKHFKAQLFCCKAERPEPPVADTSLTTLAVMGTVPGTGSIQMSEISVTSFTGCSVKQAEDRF

[6] = system: Mus musculus; assay: Cmax in mouse assessed as 2-[(5R)-4-[2-(3-hydroxyphenyl)acetyl]-8-(trifluoromethyl)-1,2,3,5-tetrahydropyrido[2,3-e][1,4]diazepin-5-yl]acetic acid inactive metabolite at 30 mg/kg, po; format: ADME, organism-based; set-up: dose 30 mg/kg, route oral; settings: in vivo
[7] = system: Mus musculus; assay: Drug metabolism in mouse assessed as ratio of compound to 2-[(5R)-4-[2-(3-hydroxyphenyl)acetyl]-8-(trifluoromethyl)-1,2,3,5-tetrahydropyrido[2,3-e][1,4]diazepin-5-yl]acetic acid at 30 mg/kg, po; format: ADME, organism-based; set-up: dose 30 mg/kg, route oral; settings: in vivo
[8] = system: Canis familiaris; assay: Cardiotoxicity in beagle dog assessed as blood pressure at 3 mg/kg/3 ml, iv for 30 mins; format: toxicity, organism-based, Canis lupus familiaris; set-up: route intravenous; settings: in vivo, 0.5 h
Procedure, shortened: (§1)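 Dogs were anaesthetized with halothane (0.5–1.5% end-tidal) after iv thiopental 30 mg/kg. Compound was dispersed at 1 mg/mL in 20% hydroxypropyl-β-cyclodextrin and infused into the femoral vein at 3 mg/kg/3 mL over 30 min. Femoral artery HR and mean BP were recorded for 60 min, normalized to the 0-min value; n = 2.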

[9] = system: Canis familiaris; assay: Cardiotoxicity in beagle dog assessed as heart rate at 3 mg/kg/3 ml, iv for 30 mins; format: toxicity, organism-based, Canis lupus familiaris; set-up: route intravenous; settings: in vivo, 0.5 h; procedure, shortened: as §1
[10] = system: Mus musculus; assay: Antiobesity activity in C57BL/6N mouse assessed as reduction in food intake at 30 mg/kg, po single dose; format: functional
Procedure, shortened: (§2)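 Male C57BL/6N mice, 7 weeks old, were fasted 16 h, housed singly and habituated 1 h. They then received a single oral dose (1, 3, 10, 30 mg/kg) or vehicle (0.5% methylcellulose). Chow was given 1 h later and cumulative intake over 6 h was recorded. n = 4–5; Dunnett's test versus vehicle.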

[11] = Solubility of the compound in JP2; format: physicochemical
[12] = system: Mus musculus; assay: (§3) AUC in mouse at 30 mg/kg, po; format: ADME, organism-based, Plasma; set-up: dose 30 mg/kg, route oral; settings: in vivo, BLD = below limit of detection
[13] = Fraction unbound in mouse plasma; format: ADME, cell-free
Procedure, shortened: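 Unbound fraction measured in mouse plasma.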

[14] = system: Mus musculus; assay: (§4) Half life in mouse at 30 mg/kg, po; format: ADME, organism-based; set-up: dose 30 mg/kg, route oral; settings: in vivo, BLD = below limit of detection
[15] = system: Mus musculus; assay: Antiobesity activity in po dosed C57BL/6N mouse assessed as anorectic effect; format: functional, organism-based; procedure, shortened: as §2
[16] = system: Mus musculus; assay: Half life in mouse assessed as 2-[(5R)-4-[2-(3-Hydroxyphenyl)acetyl]-8-(trifluoromethyl)-1,2,3,5-tetrahydropyrido[2,3-e][1,4]diazepin-5-yl]acetic acid at 30 mg/kg, po; format: ADME, organism-based; set-up: dose 30 mg/kg, route oral; settings: in vivo
[17] = Tmax in mouse at 30 mg/kg, po; format: ADME, organism-based; set-up: dose 30 mg/kg, route oral; settings: in vivo
[18] = system: Mus musculus; assay: AUC in mouse assessed as 2-[(5R)-4-[2-(3-Hydroxyphenyl)acetyl]-8-(trifluoromethyl)-1,2,3,5-tetrahydropyrido[2,3-e][1,4]diazepin-5-yl]acetic acid at 30 mg/kg, po; format: ADME, organism-based, Plasma; set-up: dose 30 mg/kg, route oral; settings: in vivo
[19] = as §3; format: ADME, organism-based, Plasma; set-up: dose 30 mg/kg, route oral; settings: plasma
[20] = as §4; format: ADME, organism-based; set-up: dose 30 mg/kg, route oral; settings: in vivo
[21] = system: Mus musculus; assay: Tmax in mouse assessed as 2-[(5R)-4-[2-(3-hydroxyphenyl)acetyl]-8-(trifluoromethyl)-1,2,3,5-tetrahydropyrido[2,3-e][1,4]diazepin-5-yl]acetic acid at 30 mg/kg, po; format: ADME, organism-based; set-up: dose 30 mg/kg, route oral; settings: in vivo

| SMILES | Cmax [1] [nM] | EC50 [2] [nM] | Cmax [3] [nM] | Ratio [4] | EC50 [5] [nM] | Cmax [6] [nM] | Ratio [7] | further results |
| --- | --- | --- | --- | --- | --- | --- | --- | --- |
| CC(C)OC(=O)c1cccc(CC(=O)N2CCNc3nc(C(F)(F)F)ccc3[C@H]2CC(=O)O)c1 | 918 | 45 | 1240 | 1.35 | 40 |  |  |  |
| O=C(O)C[C@@H]1c2ccc(C(F)(F)F)nc2NCCN1C(=O)Cc1cccc(C(=O)O)c1 |  | > 10000 |  |  | > 10000 |  |  |  |
| CC(C)(C)CC(=O)Oc1cccc(CC(=O)N2CCNc3nc(C(F)(F)F)ccc3[C@H]2CC(=O)O)c1 |  | 20 | 5.8 |  | 8.7 | 32.5 | 0.179 |  |
| O=C(O)C[C@@H]1c2ccc(C(F)(F)F)nc2NCCN1C(=O)Cc1cccc(OC(=O)CC2CC2)c1 |  | 81 |  |  | 42 | 607 | 0 |  |
| CC(C)COC(=O)c1cccc(CC(=O)N2CCNc3nc(C(F)(F)F)ccc3[C@H]2CC(=O)O)c1 | 2120 | 5.4 | 30.8 | 0.0145 | 4.2 |  |  |  |
| CC(C)(C)COC(=O)c1cccc(CC(=O)N2CCNc3nc(C(F)(F)F)ccc3[C@H]2CC(=O)O)c1 | 197 | 8.1 | 12.7 | 0.0643 | 5.6 |  |  |  |
| CCCCOC(=O)c1cccc(CC(=O)N2CCNc3nc(C(F)(F)F)ccc3[C@H]2CC(=O)O)c1 | 1630 | 5.6 | 28.5 | 0.0175 | 4 |  |  |  |
| CCCCC(=O)Oc1cccc(CC(=O)N2CCNc3nc(C(F)(F)F)ccc3[C@H]2CC(=O)O)c1 |  | 35 | 28.5 |  | 19 | 1630 | 0.0175 |  |
| CC(C)C(=O)Oc1cccc(CC(=O)N2CCNc3nc(C(F)(F)F)ccc3[C@H]2CC(=O)O)c1 |  | 282 |  |  | 68 | 680 | 0 |  |
| CC(C)CC(=O)Oc1cccc(CC(=O)N2CCNc3nc(C(F)(F)F)ccc3[C@H]2CC(=O)O)c1 |  | 43 |  |  | 12 | 1260 | 0 | Activity [8]: Non-toxic; Activity [9]: Non-toxic; inhibition in vivo at 30 mg/kg [10]: 30%; solubility [11]: 900 µg/mL (≈ 1820 µM); AUC [12]: BLD; fraction unbound [13]: 0.108; t1/2 [14]: BLD; inhibition [15]: Dose-dependent effect |
| O=C(O)C[C@@H]1c2ccc(C(F)(F)F)nc2NCCN1C(=O)Cc1cccc(C(=O)OCC2CC2)c1 | 300 | 3.7 | 39.3 | 0.131 | 3.4 |  |  |  |
| O=C(O)C[C@@H]1c2ccc(C(F)(F)F)nc2NCCN1C(=O)Cc1cccc(O)c1 |  | > 10000 | 40 |  | > 10000 |  |  | t1/2 [16]: 15 min; Tmax [17]: 15 min; solubility [11]: 780 µg/mL (≈ 1910 µM); AUC [18]: 1.23 µg·h/mL; AUC [19]: 1230 ng·h/mL; fraction unbound [13]: > 0.3; half-life [20]: 15 min; Tmax [21]: 15 min |
| CC(C)COc1cccc(CC(=O)N2CCNc3nc(C(F)(F)F)ccc3[C@H]2CC(=O)O)c1 |  |  |  |  |  |  |  | Activity [8]: Toxic; Activity [9]: Toxic |
